The list is not random: actives were taken first. Their share in the collection is about 0.77%.
mIAP act = activators of mouse IAP, primary screen, biochemical, luminescence, uHTS. hit rate 0.24% among 330,000. muIAP, CDP-Star luminescence, 30 min; active compounds read high; 1 = vehicle-only enzyme signal, 0 = enzyme-free wells. activation factor at 10 µM. intestinal alkaline phosphatase [Mus musculus];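 active = activation factor of at least 2 at 20 µM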
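Assay system: mouse IAP enzyme / Compound: DMSO-dissolved test compounds / Timing: 30 min, room temperature / Measured by: luminescence from enzymatic CDP-Star hydrolysis / Control set: DMSO-only wells, enzyme-free buffer wells as negative control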
hIAP act = human IAP activators, primary screen, biochemical, luminescence, uHTS; purified human IAP, CDP-Star luminescence, 30 min; active compounds read high; 1 = vehicle-only enzyme, 0 = enzyme-free background; activation factor at 10 µM; hit rate 0.16% among 330,000; AID 2524, 2010;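 active = activation factor of the enzyme at least 2-fold when tested at 20 µM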
Target sequence (P09923 whole entry, looked up): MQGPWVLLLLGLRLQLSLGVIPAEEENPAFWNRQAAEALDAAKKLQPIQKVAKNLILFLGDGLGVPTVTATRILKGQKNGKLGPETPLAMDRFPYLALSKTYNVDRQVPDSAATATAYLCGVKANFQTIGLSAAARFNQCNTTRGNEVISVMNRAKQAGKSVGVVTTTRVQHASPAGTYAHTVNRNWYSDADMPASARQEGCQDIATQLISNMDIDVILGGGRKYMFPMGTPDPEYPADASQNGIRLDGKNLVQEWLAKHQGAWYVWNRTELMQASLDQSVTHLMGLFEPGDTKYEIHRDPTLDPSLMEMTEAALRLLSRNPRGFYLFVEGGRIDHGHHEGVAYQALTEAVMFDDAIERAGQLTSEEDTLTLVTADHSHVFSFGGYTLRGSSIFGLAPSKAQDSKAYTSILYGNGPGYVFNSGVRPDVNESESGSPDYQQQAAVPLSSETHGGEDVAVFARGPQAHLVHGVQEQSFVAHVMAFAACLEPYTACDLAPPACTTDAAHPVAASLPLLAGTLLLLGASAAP
mIAP block = inhibitors of mouse IAP, primary screen, biochemical, luminescence, uHTS | purified mouse IAP, CDP-Star luminescence, 30 min | inhibition, % at 10 µM | hit rate 0.2% among 330,000 | AID 2806, 2010;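 active = inhibition of at least 40% at 10 µM in the primary screen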
bIAP act = bovine intestinal alkaline phosphatase activators, primary screen, biochemical, bovine IAP, CDP-star luminescence | purified bovine IAP, 30 min; active compounds read high; fold of DMSO-control signal, blank-subtracted | alkaline phosphatase, intestinal [Bos taurus] | hit rate 0.17% among 200,000 | activation factor at 20 µM | AID 1016, 2008;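 active = activation factor of 2 or more at 20 µM, a signal rise over negative controls twice the positive control's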
hIAP block = human IAP inhibitors, primary screen, biochemical, luminescence, uHTS | purified IAP, CDP-Star luminescence, 30 min | hit rate 0.12% among 330,000 | Intestinal-type alkaline phosphatase (Homo sapiens), P09923 | AID 2544, 2010 | inhibition, % at 10 µM;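 active = inhibition reaching a set limit with compound at 10 µM in the primary screen, cut at about 35% in these data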
bIAP inh = bovine intestinal alkaline phosphatase inhibitors, primary screen, selectivity assay for TNAP inhibitor project, biochemical, bovine IAP, CDP-star luminescence | alkaline phosphatase, intestinal [Bos taurus] | 190,000 tested, under 10 active | inhibition, % at 20 µM | purified bovine IAP, 30 min;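 active = over 50% inhibition of intestinal alkaline phosphatase at 20 µM in the single-dose screen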
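System: Purified bovine intestinal alkaline phosphatase (IAP) enzyme | Input: IAP diluted 1/65,000,000 in the well | Also added: CDP-star chemiluminescent phosphatase substrate, 30 µM final | Dosing: 20 µM single dose | Times: Enzyme reaction for 30 min at room temperature | Detection: Luminescence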
hIAP act conf = human IAP activators, confirmation, biochemical, luminescence, single concentration, uHTS hits | shares compounds with hIAP act | purified IAP, CDP-Star luminescence, 30 min; active compounds read low | activation (%Activity, negative = activation), % at 8.3 µM | hit rate 10% among 880;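 active = at least twofold enzyme activation in any of six single-dose repeats, which the averaged readout prints as negative percent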
mIAP inh confirm = inhibitors of mouse IAP, confirmation, biochemical, luminescence, single concentration; purified mouse IAP, CDP-Star luminescence, 30 min; hit rate 4.7% among 11,000; inhibition, % at 10 µM; shares compounds with mIAP block;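 active = inhibition of at least 40% at 10 µM in either of the two replicates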
Each line names hits and unclear results; the compound was inactive in the other large screens (follow-up assays come after a bar, where shown).

O=C1NC(=O)/C(=C\c2ccc(O)cc2O)S1	mIAP block 71, hIAP block 84 | hIAP act conf inactive | mIAP inh confirm 85
CCOc1ccc(-c2n[nH]c(C)c2Oc2ccccc2OC)c(O)c1	none
CCOC(=O)CC1(NC(=O)C2CCC(=O)N(Cc3ccccc3OC)C2)CCCCC1 (stereo unspecified)	none (no result: bIAP act, bIAP inh)
O=C1/C(=C/c2ccc(O)c(O)c2)Oc2cc(O)ccc21	mIAP block 59, hIAP block 96 (no result: bIAP act, bIAP inh) | hIAP act conf inactive | mIAP inh confirm 69
Cc1ccc(Cl)c2c1=NC(=O)C=2c1[nH]c(=S)[nH]c1O	mIAP block 46 (no result: bIAP inh) | mIAP inh confirm 52
CC(C)(C)c1ccc(C(=O)NC2CCS(=O)(=O)C2)cc1 (stereo unspecified)	none (no result: bIAP act, bIAP inh)
O=C(O)C(c1ccccc1)N1C(=O)/C(=C\c2ccc(O)c(O)c2)SC1=S (stereo unspecified)	mIAP block 67, hIAP block 75 (no result: bIAP act, bIAP inh) | hIAP act conf inactive | mIAP inh confirm 79
O=C(COc1ccc2c(c1)oc(=O)c1ccccc12)NCC1CCC(C(=O)O)CC1 (stereo unspecified)	none (no result: bIAP act, bIAP inh)
COc1ccc(Cl)cc1NC(=S)NCCO	none
CC(=O)Nc1nc(-c2cccs2)cs1	none
CC(C)c1ccc(NC(=O)NC2CCN(CC(=O)Nc3cccc4ccccc34)CC2)cc1	mIAP act 4.2, hIAP act 2.2 | hIAP act conf inactive | mIAP inh confirm inactive
O=c1c(O[C@@H]2O[C@H](CO)[C@@H](O)[C@H](O)[C@H]2O)c(-c2ccc(O)c(O)c2)oc2cc(O)cc(O)c12	mIAP block 55, hIAP block 57 | hIAP act conf inactive | mIAP inh confirm 58
O=C(O)CC(CCc1ccccc1)OC1OC(CO)C(O)C(O)C1O (stereo unspecified)	mIAP block 76 (no result: bIAP act, bIAP inh) | mIAP inh confirm 80
CC1Cn2c(nnc2-c2ccc(F)cc2)S1 (stereo unspecified)	none
CN(C)CCCN(C(=O)c1cc(-c2cccs2)nc2ccccc12)c1nc2ccc(F)cc2s1	none (no result: bIAP act, bIAP inh)
CCN1/C(=C/C=C/c2sc3ccccc3[n+]2CC)Sc2ccccc21	mIAP block 48, hIAP block 37 (no result: bIAP act, bIAP inh) | hIAP act conf inactive | mIAP inh confirm 51
Fc1ccc2[nH]c3c(NCc4ccccc4)ncnc3c2c1	mIAP act 2.7 (no result: bIAP act, bIAP inh) | mIAP inh confirm inactive
Cc1cccc(C)c1N(C(=O)c1ccco1)C(C(=O)NC1CCCC1)c1ccncc1 (stereo unspecified)	none (no result: bIAP act, bIAP inh)
Cc1ccc([N+](=O)[O-])cc1S(=O)(=O)Nc1ccc(O)c(Sc2ncn[nH]2)c1	mIAP block 73, hIAP block 73 (no result: bIAP act, bIAP inh) | hIAP act conf inactive | mIAP inh confirm 89
O=C(Cn1c(CO)nc2ccccc21)Nc1ccccc1Cl	none
Nc1ccncc1N	mIAP block 72 (no result: bIAP act, bIAP inh) | mIAP inh confirm 75
CCCCCC1(C(=O)OCC)CC(CSC(=N)N)OC1=O (stereo unspecified)	none
CCOC(=O)c1ccc(NC(=O)c2ccc3c(c2)C(=O)N(Cc2cccnc2)C3=O)cc1	none (no result: bIAP act, bIAP inh)
CC1OC(Oc2c(-c3cc(O)c(O)c(O)c3)oc3cc(O)cc(O)c3c2=O)C(O)C(O)C1O (stereo unspecified)	none (no result: bIAP act, bIAP inh)
